Experimental data reported in ChEMBL document CHEMBL1131023, “Identification of a dihydropyridine as a potent alpha1a adrenoceptor-selective antagonist that inhibits phenylephrine-induced contraction of the human prostate” (J Med Chem, 1998).
pKi: −log10 of the molar value.

Tests used:
[1] = target: T1, Alpha-1D adrenergic receptor (Homo sapiens, UniProt P25100); assay: Binding affinity determined by displacement of [3H]prazosin from alpha-1D adrenergic receptor
T1 sequence (P25100 whole entry): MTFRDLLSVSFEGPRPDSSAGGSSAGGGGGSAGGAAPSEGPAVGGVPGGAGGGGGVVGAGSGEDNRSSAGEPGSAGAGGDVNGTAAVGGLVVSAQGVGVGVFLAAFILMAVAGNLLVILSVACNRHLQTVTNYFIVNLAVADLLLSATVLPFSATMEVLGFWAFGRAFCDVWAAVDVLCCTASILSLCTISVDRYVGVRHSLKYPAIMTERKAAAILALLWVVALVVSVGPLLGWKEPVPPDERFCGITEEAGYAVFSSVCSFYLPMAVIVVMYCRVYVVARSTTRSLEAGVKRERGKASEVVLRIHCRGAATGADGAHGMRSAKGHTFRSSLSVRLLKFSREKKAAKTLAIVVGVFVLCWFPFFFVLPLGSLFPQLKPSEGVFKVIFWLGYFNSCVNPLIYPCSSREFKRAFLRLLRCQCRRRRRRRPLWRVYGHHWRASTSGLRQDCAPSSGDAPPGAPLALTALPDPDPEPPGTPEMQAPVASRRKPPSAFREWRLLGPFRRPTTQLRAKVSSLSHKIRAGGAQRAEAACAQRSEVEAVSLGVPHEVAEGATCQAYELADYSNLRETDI
Summary of the method: (§1)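 Radioligand displacement binding at the cloned receptor, incubated for 30 min.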

[2] = target: T2, Alpha-2A adrenergic receptor (Homo sapiens, UniProt P08913); assay: Binding affinity determined by displacement of [3H]rauwolscine from alpha-2A adrenergic receptor; summary of the method: as §1
T2 sequence (P08913 whole entry): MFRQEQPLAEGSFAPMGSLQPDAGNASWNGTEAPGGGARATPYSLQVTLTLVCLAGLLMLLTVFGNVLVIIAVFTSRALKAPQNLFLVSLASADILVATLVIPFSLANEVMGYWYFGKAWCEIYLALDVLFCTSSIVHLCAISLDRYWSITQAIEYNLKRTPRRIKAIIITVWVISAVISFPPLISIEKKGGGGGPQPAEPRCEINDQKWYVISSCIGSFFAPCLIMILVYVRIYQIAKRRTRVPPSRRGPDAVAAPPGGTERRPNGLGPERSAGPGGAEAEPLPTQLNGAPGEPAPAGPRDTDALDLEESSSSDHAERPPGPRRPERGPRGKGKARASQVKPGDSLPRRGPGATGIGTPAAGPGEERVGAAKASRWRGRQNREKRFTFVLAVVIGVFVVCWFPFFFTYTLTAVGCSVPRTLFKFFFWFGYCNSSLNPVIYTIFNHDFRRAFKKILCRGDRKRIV

[3] = target: T3, Alpha-1A adrenergic receptor (Homo sapiens, UniProt P35348); assay: Binding affinity determined by displacement of [3H]prazosin from alpha-1A adrenergic receptor
T3 sequence (P35348 whole entry): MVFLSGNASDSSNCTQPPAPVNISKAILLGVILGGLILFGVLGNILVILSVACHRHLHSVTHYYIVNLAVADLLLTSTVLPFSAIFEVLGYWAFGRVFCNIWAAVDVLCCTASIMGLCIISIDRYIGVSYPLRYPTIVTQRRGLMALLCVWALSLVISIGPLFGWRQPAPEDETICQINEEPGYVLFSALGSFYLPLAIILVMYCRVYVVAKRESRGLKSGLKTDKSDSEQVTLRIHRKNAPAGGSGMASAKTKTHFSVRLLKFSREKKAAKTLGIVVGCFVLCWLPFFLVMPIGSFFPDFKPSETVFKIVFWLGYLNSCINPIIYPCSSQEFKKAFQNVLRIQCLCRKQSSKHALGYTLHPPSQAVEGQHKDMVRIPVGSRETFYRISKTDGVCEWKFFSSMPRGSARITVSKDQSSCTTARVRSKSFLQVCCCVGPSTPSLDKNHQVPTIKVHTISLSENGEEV

[4] = target: T4, Alpha-2B adrenergic receptor (Homo sapiens, UniProt P18089); assay: Binding affinity determined by displacement of [3H]rauwolscine from alpha-2B adrenergic receptor
T4 sequence (P18089 whole entry): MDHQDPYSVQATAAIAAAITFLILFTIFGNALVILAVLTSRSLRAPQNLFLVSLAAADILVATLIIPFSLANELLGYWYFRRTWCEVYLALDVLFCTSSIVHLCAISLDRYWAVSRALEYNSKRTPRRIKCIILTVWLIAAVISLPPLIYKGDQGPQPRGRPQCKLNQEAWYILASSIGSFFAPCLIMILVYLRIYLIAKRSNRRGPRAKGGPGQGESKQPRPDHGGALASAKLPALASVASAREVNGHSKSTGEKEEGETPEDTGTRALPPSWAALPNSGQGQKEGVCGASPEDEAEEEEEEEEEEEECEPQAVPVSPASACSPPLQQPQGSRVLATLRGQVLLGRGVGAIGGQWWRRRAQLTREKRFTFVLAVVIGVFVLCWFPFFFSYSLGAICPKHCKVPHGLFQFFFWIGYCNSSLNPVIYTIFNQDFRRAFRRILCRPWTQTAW

[5] = target: T5, Alpha-1B adrenergic receptor (Homo sapiens, UniProt P35368); assay: Binding affinity determined by displacement of [3H]prazosin from alpha-1B adrenergic receptor
T5 sequence (P35368 whole entry): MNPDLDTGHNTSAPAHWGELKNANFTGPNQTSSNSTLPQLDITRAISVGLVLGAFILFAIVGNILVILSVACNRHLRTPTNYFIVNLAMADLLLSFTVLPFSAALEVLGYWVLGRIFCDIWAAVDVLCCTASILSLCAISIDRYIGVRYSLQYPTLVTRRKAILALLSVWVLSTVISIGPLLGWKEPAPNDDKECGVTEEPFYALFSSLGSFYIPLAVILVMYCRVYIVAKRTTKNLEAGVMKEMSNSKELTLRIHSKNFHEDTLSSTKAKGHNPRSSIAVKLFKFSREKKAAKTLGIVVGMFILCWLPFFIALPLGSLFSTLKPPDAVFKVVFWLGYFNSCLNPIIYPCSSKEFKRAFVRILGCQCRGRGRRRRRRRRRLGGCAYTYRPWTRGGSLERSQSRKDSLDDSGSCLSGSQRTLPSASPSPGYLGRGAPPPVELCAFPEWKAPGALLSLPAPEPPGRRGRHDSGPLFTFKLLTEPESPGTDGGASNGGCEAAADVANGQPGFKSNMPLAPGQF

[6] = target: T6, Alpha-2C adrenergic receptor (Homo sapiens, UniProt P18825); assay: Binding affinity assayed by displacement of [3H]rauwolscine from human alpha-2C adrenergic receptor; summary of the method: as §1
T6 sequence (P18825 whole entry): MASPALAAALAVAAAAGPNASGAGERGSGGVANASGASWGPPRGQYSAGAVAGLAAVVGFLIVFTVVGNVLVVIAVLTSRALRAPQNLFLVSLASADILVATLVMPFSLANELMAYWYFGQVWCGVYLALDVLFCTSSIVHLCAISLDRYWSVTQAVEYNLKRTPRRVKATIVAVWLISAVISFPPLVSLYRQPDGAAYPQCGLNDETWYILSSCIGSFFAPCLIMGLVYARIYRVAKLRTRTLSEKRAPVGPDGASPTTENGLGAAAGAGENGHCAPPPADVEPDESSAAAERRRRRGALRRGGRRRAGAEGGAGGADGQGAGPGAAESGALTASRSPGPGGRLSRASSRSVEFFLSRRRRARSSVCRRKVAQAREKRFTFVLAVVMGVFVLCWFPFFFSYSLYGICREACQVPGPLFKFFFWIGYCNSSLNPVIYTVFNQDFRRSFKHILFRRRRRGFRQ

[7] = target: Voltage-gated L-type calcium channel (Rattus norvegicus, UniProt P22002+Q02485+P27732); assay: Binding affinity at the L-type [Ca2+] channel from rat brain homogenate by [3H]nitrendipine displacement.; format: tissue-based

Structure (SMILES)	pKi [1]	pKi [2]	pKi [3]	pKi [4]	pKi [5]	pKi [6]	Log Ki [7]
CO/C(O)=C1\C(C)=NC(C)=C(C(=O)NCCCCN2CCC(c3ccccc3)(c3ccccc3)CC2)C1c1ccc([N+](=O)[O-])cc1 (configuration not stated)	6.48	6.19	7.83	6.43	6.87	6.55	< -6
CC1=C(C(N)=O)C(c2ccc3c(c2)OCO3)C(C(=O)NCCCN2CCC(c3ccccc3)(c3ccccc3)CC2)=C(C)N1 (configuration not stated)	5.94	6.30	8.06	6.69	5.93	6.14	< -6
CC(=O)C1=C(C)NC(C)=C(C(=O)NCCCN2CCC(c3ccccc3)(c3ccccc3)CC2)C1c1ccc2c(c1)OCO2 (configuration not stated)	6.34	6.02	8.05	6.42	6.42	6.39	< -6

The next compounds have a higher pKi [1] than those just listed; values first:

pKi [1]	pKi [2]	pKi [3]	pKi [4]	pKi [5]	pKi [6]	Log Ki [7]	Structure (SMILES)
6.50	5.89	8.86	6.04	6.57	6.38	< -6	CO/C(O)=C1\C(C)=NC(C)=C(C(=O)NCCCN2CCC(c3ccccc3)(c3ccccc3)CC2)C1c1ccc(C)cc1 (configuration not stated)
7.18	6.56	9.64	6.66	7.87	7.09	< -6	CO/C(O)=C1\C(C)=NC(C)=C(C(=O)NCCCN2CCC(c3ccccc3)CC2)C1c1ccc([N+](=O)[O-])cc1 (configuration not stated)
6.52	5.95	8.95	6.06	6.65	6.24	< -6	CO/C(O)=C1\C(C)=NC(C)=C(C(=O)NCCCN2CCC(c3ccccc3)(c3ccccc3)CC2)C1c1ccc2c(c1)OCO2 (configuration not stated)
